“And” between values parts separate entries of the source, which are not always exact repeats. Identical values can stand only once. Counter-ions that a name gives are not always drawn. Like-named read-outs stand apart in the source and are kept apart here. Positions of bridges follow the written chain, without caps; N, C: chain ends. Non-standard residues stand in square brackets, D forms with d. Residues, ends and D or L forms follow the SMILES beside them. Orn = NCCC[C@H](N)C(=O)O; Mpa = O=C(O)CCS
Tests used:
[1] = cited from earlier work
[2] = format: in vitro ADME, human
How it was run: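 Term placentas (39–41 weeks, no chorioamnionitis) perfused ex vivo as double-sided open cotyledon at 36.5 °C; fetal flow 2 mL/min, maternal 10 mL/min. Test compound 1.2 µM (1 µg/mL) in perfusate with antipyrine 531 µM co-infused. Fetal venous samples at 1–120 min; Evans blue integrity check. LC-MS/MS for test compound, spectrophotometry for antipyrine; trapezoidal AUC ratio; mean ± SD.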

cloned human V1AR = settings: read-out: Ki (affinity), cloned human V1AR; two literature values; cited from earlier work
[3] = sheep, epitheliochoral placenta; cited from earlier work
[4] = tested on: vasopressin-induced contractions of isolated term-pregnant human myometrium; settings: cited from earlier work
[5] = tested on: oxytocin-induced uterine contractions; settings: cited from earlier work
[6] = up to 2.5 mg barusiban/kg body weight/day from day 85 of gestation until delivery; cited from earlier work
[7] = Placental transfer in cynomolgus monkeys; format: in vivo, cynomolgus monkeys (Macaca fascicularis); settings: cynomolgus monkey
How it was run: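 Three pregnant monkeys, gestation day 150 ± 1. Test compound infused intravenously (saphenous vein) over 2 h to 300 µg/kg in 5 mL/kg, from a 10 mg/mL stock in 0.04 M acetate pH 4.3 diluted in saline. Maternal brachial plasma taken pre-dose, 1 and 2 h. Umbilical venous plasma and amniotic fluid taken at C-section under ketamine/xylazine. Plasma measured by RIA, amniotic fluid by LC-MS/MS; paired t-test.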

[8] = cited from earlier work; remark: listed apart in the source
[9] = Placental transfer in rabbits; format: in vivo, New Zealand white rabbits; settings: rabbit
How it was run: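 Pregnant rabbits (5–6 months, 3.0–4.4 kg) given the radiolabelled test compound by ear-vein bolus daily on gestation days 24–30: mean 3.01 mg/kg, 522 kBq/kg, in 0.9% saline. Three dams per time point killed by barbiturate at 10 min, 1, 3 and 10 h after dosing. Maternal ear-artery blood taken; from one fetus per sex, cardiac blood and tissues taken. Liquid scintillation counting; levels expressed as % of maternal peak.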

[10] = quantitative whole-body autoradiography; format: in vivo; settings: marmoset; normally below the limit of quantification; unpublished data
[11] = quantitative whole-body autoradiography; format: in vivo; settings: rat; all sampling times; limit of quantitation 40 pmoles/g; unpublished data

O=S(=O)([O-])[O-].[Mg+2] [MgSO4]
placental transfer ([1]; in humans): up to 100%

Cc1cc(=O)n(-c2ccccc2)n1C [antipyrine, reference compound]
transfer of antipyrine relative to barusiban ([2]; human placental single cotyledon, comparator): approximately three times greater

CCOc1ccc(C[C@H]2NC(=O)CCSSC[C@@H](C(=O)N3CCC[C@H]3C(=O)N[C@@H](CCCN)C(=O)NCC(N)=O)NC(=O)[C@H](CC(N)=O)NC(=O)[C@H]([C@@H](C)O)NC(=O)[C@H]([C@@H](C)CC)NC2=O)cc1 [atosiban] ([Mpa][dY](Et)ITNCP[Orn]G-NH2; disulfide 1-6 (inferred); C-terminus assumed)
Ki (cloned human V1AR): 3.5 nM and 4.7 nM
placental transfer [3]: could not be detected
placental transfer ([1]; in vivo, pregnant women at term): 12%

CC[C@@H](C)[C@@H]1NC(=O)[C@H]([C@@H](C)CC)NC(=O)[C@@H](Cc2c[nH]c3ccccc23)NC(=O)CCSCC[C@@H](C(=O)N(C)[C@H](CO)CCCN)NC(=O)[C@H](CC(N)=O)NC1=O [barusiban]
AUC ratio of barusiban to antipyrine ([2]; ex vivo perfused human cotyledon, mean of ratios ± SD, n = 13, SD): 36 ± 11%
effect on vasopressin-induced contractions [4]: practically no effect
reduction of induced uterine contractions compared with fenoterol ([5]; cynomolgus monkey): more effective than fenoterol
reduction of oxytocin-induced uterine contractions compared with atosiban ([5]; pregnant cynomolgus monkey, action also longer lasting): more potent
effects in the mother or offspring [6]: no barusiban-related effects
increase of maternal plasma barusiban from 1 h to 2 h ([7]; individual values of two animals): 40.4% and 54.6%
mean amniotic barusiban at C-section as % of the maternal plasma after 2 h ([7]; iv infusion 2 h to 300 μg/kg, n = 3): 1.9%
decrease of maternal plasma barusiban from 1 h to 2 h ([7]; third animal): 5.0%
effect over the placebo group (women who did not deliver within 48 h) ([8]; Phase II clinical trial): did not demonstrate a statistically significant effect
fetal and neonatal adverse events with maternal barusiban ([8]; clinical study, did not differ from placebo): very low level of fetal and neonatal adverse events
barusiban level in other fetal tissues as % of the maternal blood ([9]; 10 min post-dose, or less than LLOQ): < 1%
barusiban in most fetal tissue samples as % of the maternal peak blood level ([9]; 1 h post-dose, or less than LLOQ): less than 1%
fetal blood barusiban as % of that after 10 min ([9]; 1 h post-dose): 79.3%
fetal blood barusiban as % of the peak maternal level ([9]; 1 h post-dose): 4.2%
fetal plasma barusiban as % of the peak maternal level ([9]; 1 h post-dose): 5.0%
maternal blood barusiban as % of the maximum level ([9]; 1 h post-dose): 32.8%
maternal plasma barusiban as % of the maximum level ([9]; 1 h post-dose): 35.2%
maternal blood barusiban as % of its maximum level ([9]; 3 h post-dose): 6.1%
maternal plasma barusiban as % of its maximum level ([9]; 3 h post-dose): 7.9%
fetal adrenal barusiban as % of the maximal maternal blood level ([9]; 10 h post-dose, one adrenal): 12.0%
barusiban in all other fetal tissues as % of peak maternal blood level ([9]; 10 h post-dose, or less than LLOQ): less than 1%
amniotic fluid barusiban as % of the maximal maternal blood level ([9]; 10 h post-dose): 5.7%
fetal blood barusiban as % of initial maternal level ([9]; 10 h post-dose): less than 2%
fetal plasma barusiban as % of initial maternal level ([9]; 10 h post-dose): less than 3%
maternal blood barusiban as % of the first determination ([9]; 10 h post-dose): less than 1%
maternal plasma barusiban as % of the first determination ([9]; 10 h post-dose): less than 2%
radioactivity in fetal brain (QWBA) [10]: < 12 pmoles/g tissue
barusiban in the fetuses (QWBA) [11]: < 40 pmol/g

CC(NCCc1ccc(O)cc1)C(O)c1ccc(O)cc1 (centres unmarked) [ritodrine hydrochloride]
placental transfer ([1]; in humans, long-term treatment): 70%
placental transfer ([1]; in humans, short-term treatment): 26%

— publication PMC7313255 (Biology of Reproduction, 2020)
